Reference: ChEMBL document CHEMBL1240396, “In vitro sensitivities of Plasmodium falciparum to different antimalarial drugs in Uganda” (Antimicrob Agents Chemother, 2010)

Key:
Plasmodium falciparum [1] = assay: Antimicrobial activity against chloroquine-resistant Plasmodium falciparum W2 by ELISA
Plasmodium falciparum [2] = assay: Antimicrobial activity against chloroquine-resistant Plasmodium falciparum K1 by ELISA; format: functional, organism-based
Outline: (§1)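 Reference laboratory lines run as controls. Drug-predosed wells held seven duplicate 2-fold dilutions (CQ 15.7–1,002 nM; MDAQ 6.25–400 nM; QN 15.4–985 nM; DHA 0.13–8.5 nM; LM 0.2–12.5 nM; PQ 1.6–100 nM). Incubated 72 h, 37°C, 5% CO2, freeze-thawed, and HRP-2 measured by ELISA at A450 against drug-free wells. IC50 by nonlinear regression.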

Plasmodium falciparum [3] = assay: Antimicrobial activity against chloroquine-sensitive Plasmodium falciparum HB3 by ELISA
Plasmodium falciparum [4] = assay: Antimicrobial activity against Plasmodium falciparum by ELISA; format: functional, organism-based
Outline: (§2)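 Fresh patient isolates, taken before therapy, washed in RPMI 1640, diluted with group O erythrocytes to 0.05% parasitemia, ~2% PCV with 0.5% Albumax II. Added to dried predosed wells with seven duplicate 2-fold dilutions (CQ 15.7–1,002 nM; MDAQ 6.25–400 nM; QN 15.4–985 nM; DHA 0.13–8.5 nM; LM 0.2–12.5 nM; PQ 1.6–100 nM). Incubated 72 h, 37°C, 5% CO2, then freeze-thawed. HRP-2 ELISA (A450) compared against drug-free wells. IC50 from nonlinear regression.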

Plasmodium falciparum [5] = assay: Antimicrobial activity against chloroquine-sensitive Plasmodium falciparum D6 by ELISA; format: functional, organism-based
Outline: as §1

Plasmodium falciparum [6] = assay: Antimicrobial activity against Plasmodium falciparum harboring mdr1 N86Y/D1246Y/Y184F mutant gene by ELISA; format: functional, organism-based
Outline: as §2

Row | SMILES | IC50 (Plasmodium falciparum [1]) [nM] | IC50 (Plasmodium falciparum [2]) [nM] | IC50 (Plasmodium falciparum [3]) [nM] | IC50 (Plasmodium falciparum [4]) [nM] | IC50 (Plasmodium falciparum [5]) [nM] | IC50 (Plasmodium falciparum [6]) [nM]
1 | C[C@H]1[C@@H](O)O[C@@H]2O[C@@]3(C)CC[C@H]4[C@H](C)CC[C@@H]1[C@@]24OO3 [ARTENIMOL] | 0.41 | 0.49 | 0.71 | 0.55 | 0.79 | –
2 | CCNCc1cc(Nc2ccnc3cc(Cl)ccc23)ccc1O [DESETHYL AMODIAQUINE] | 268 | 262 | 29.8 | 66.4 | 30.9 | 6.3
3 | CCCCN(CCCC)CC(O)c1cc(Cl)cc2c1-c1ccc(Cl)cc1/C2=C/c1ccc(Cl)cc1 (stereo not drawn) [LUMEFANTRINE] | 0.45 | 0.31 | 1.41 | 0.51 | 1.82 | 0.19
4 | Clc1ccc2c(N3CCN(CCCN4CCN(c5ccnc6cc(Cl)ccc56)CC4)CC3)ccnc2c1 [PIPERAQUINE] | – | 12.5 | 10.5 | 6.1 | 6.26 | 1.6
5 | C=C[C@H]1CN2CC[C@H]1C[C@H]2[C@H](O)c1ccnc2ccc(OC)cc12 [QUININE] | 491 | 276 | 236 | 94.4 | 107 | 15.4
